According to ChEMBL document CHEMBL1144223, “Design, synthesis, and docking studies of novel benzopyrone derivatives as H(1)-antihistaminic agents” (Bioorg Med Chem, 2008):
Structures can show the parent of a compound that is named as a salt.

Experiments:
Format in all cases: functional, tissue-based
Histamine H1 receptor [1] = molecular target: T1, Histamine H1 receptor (Cavia porcellus, UniProt P31389); experiment: Antagonist activity at histamine H1 receptor in guinea pig ileum assessed as inhibition of histamine-induced contractions at 0.1 mg/ml
Summary of the method: (§1)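 Isolated ileum from male guinea pigs (250–400 g), killed by a blow to the skull and cervical dislocation. Segments 2–3 cm long were tied to an aerating tube and an isotonic transducer. Cumulative histamine diphosphate was added every 2 min, from the threshold concentration up to the maximal response. Contraction height was expressed as % of the maximum with saline. EC50 and Emax were compared with saline (Student's t-test, n = 5 strips, mean ± SEM).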

Histamine H1 receptor [2] = molecular target: T1, Histamine H1 receptor; experiment: Antagonist activity at histamine H1 receptor in guinea pig ileum assessed as inhibition of histamine-induced contractions at 0.5 mg/ml; summary of the method: as §1
Histamine H1 receptor [3] = molecular target: T1, Histamine H1 receptor; experiment: Antagonist activity at histamine H1 receptor in guinea pig ileum assessed as inhibition of histamine-induced contractions at 1.0 mg/ml; summary of the method: as §1
[4] = molecular target: Histamine H1 receptor (Cavia porcellus) (UniProt P31389); experiment: Antagonist activity at histamine H1 receptor in guinea pig ileum assessed as inhibition of histamine-induced contractions at 0.1 mg/ml relative to control; summary of the method: as §1
[5] = molecular target: Histamine H1 receptor (Cavia porcellus) (UniProt P31389); experiment: Antagonist activity at histamine H1 receptor in guinea pig ileum assessed as inhibition of histamine-induced contractions at 0.5 mg/ml relative to control; summary of the method: as §1
[6] = molecular target: Histamine H1 receptor (Cavia porcellus) (UniProt P31389); experiment: Antagonist activity at histamine H1 receptor in guinea pig ileum assessed as inhibition of histamine-induced contractions at 1.0 mg/ml relative to control; summary of the method: as §1
Histamine H1 receptor [7] = molecular target: T1, Histamine H1 receptor; experiment: Antagonist activity at histamine H1 receptor in guinea pig ileum assessed as inhibition of histamine-induced contractions at 5 ug/ml; summary of the method: as §1
[8] = molecular target: Histamine H1 receptor (Cavia porcellus) (UniProt P31389); experiment: Antagonist activity at histamine H1 receptor in guinea pig ileum assessed as inhibition of histamine-induced contractions at 5 ug/ml relative to control; summary of the method: as §1

T1 sequence (P31389 whole entry): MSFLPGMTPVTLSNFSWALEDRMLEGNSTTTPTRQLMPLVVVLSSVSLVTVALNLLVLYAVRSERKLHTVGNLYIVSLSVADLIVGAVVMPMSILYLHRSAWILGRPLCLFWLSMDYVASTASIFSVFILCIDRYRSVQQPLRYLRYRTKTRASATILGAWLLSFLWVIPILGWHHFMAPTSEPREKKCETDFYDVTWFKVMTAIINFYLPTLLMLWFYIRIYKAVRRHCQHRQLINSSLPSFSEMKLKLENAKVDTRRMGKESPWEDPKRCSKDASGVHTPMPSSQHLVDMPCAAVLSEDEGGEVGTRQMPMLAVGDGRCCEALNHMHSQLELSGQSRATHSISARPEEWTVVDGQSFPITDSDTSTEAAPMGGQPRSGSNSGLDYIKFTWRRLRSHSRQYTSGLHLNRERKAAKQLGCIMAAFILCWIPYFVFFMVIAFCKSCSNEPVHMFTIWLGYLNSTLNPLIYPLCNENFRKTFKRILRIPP
Chain of Histamine H1 receptor (Cavia porcellus) (P31389 whole entry): as above

Structure (SMILES)	EC50 (Histamine H1 receptor [1]) [µM]	EC50 (Histamine H1 receptor [2]) [µM]	EC50 (Histamine H1 receptor [3]) [µM]	Emax [4] [%]	Emax [5] [%]	Emax [6] [%]	EC50 (Histamine H1 receptor [7]) [µM]	Emax [8] [%]
O=c1cc(-c2ccccc2)c2ccc(OCC(O)CN3CCNCC3)cc2o1 (centres undefined)	0.0152	0.0166	0.0226	100	100	53	–	–
COc1ccccc1N1CCN(CC(O)COc2ccc3oc(=O)cc(C)c3c2)CC1 (centres undefined)	0.0137	0.0146	0.02	100	96	58	–	–
Cc1cc(=O)oc2ccc(OCC(O)CN3CCN(c4ccccc4)CC3)cc12 (centres undefined)	0.0132	0.016	0.0215	100	95	60	–	–
Cc1cc(=O)oc2ccc(OCC(O)CN3CCN(C)CC3)cc12 (centres undefined)	0.0174	0.0181	0.0244	100	98	54	–	–
CN(C)CCC(c1ccccc1)c1ccccn1 (centres undefined) [PHENIRAMINE MALEATE]	–	–	–	–	–	–	0.0191	78
CCN(CC)CC(O)COc1ccc2c(-c3ccccc3)cc(=O)oc2c1 (centres undefined)	0.0161	0.0174	0.0242	100	95	60	–	–
COc1ccccc1N1CCN(CC(O)COc2ccc3c(-c4ccccc4)cc(=O)oc3c2)CC1 (centres undefined)	0.0117	0.0127	0.0183	100	96	52	–	–
Cc1cc(=O)oc2ccc(OCC(O)CN3CCCCC3)cc12 (centres undefined)	0.0173	0.0205	0.0262	100	98	55	–	–
O=c1cc(-c2ccccc2)c2ccc(OCC(O)CN3CCN(c4ccccc4)CC3)cc2o1 (centres undefined)	0.0118	0.0138	0.0182	100	94	54	–	–
O=c1cc(-c2ccccc2)c2ccc(OCC(O)CN3CCCCC3)cc2o1 (centres undefined)	0.0148	0.0158	0.0235	100	94	60	–	–
O=c1cc(-c2ccccc2)c2ccc(OCC(O)CN3CCOCC3)cc2o1 (centres undefined)	0.0144	0.0163	0.0218	100	95	58	–	–
CCN(CC)CC(O)COc1ccc2oc(=O)cc(C)c2c1 (centres undefined)	0.017	0.0196	0.0278	100	96	58	–	–
CCCNCC(O)COc1ccc2c(-c3ccccc3)cc(=O)oc2c1 (centres undefined)	0.0158	0.0178	0.0241	100	100	53	–	–
